Data as given in paper PMC10247892 (Biomedicine & Pharmacotherapy, 2023).
Read-outs that look alike come from different tables or passages of the source.

Columns and labels:
[1] = tested on: SARS-CoV-2 Spike pseudovirus; assay type: cell-based
[2] = tested on: HCoV-229E; test: Antiviral activity against HCoV-229E in MRC-5 cells; assay type: cell-based, human coronavirus 229E; settings: for IC50: read-out: IC50 ± SD
Method in brief: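 MRC-5 cells were seeded at 20,000/well in duplicate per drug and condition and grown to 80 % confluency. Virus was adsorbed at MOI 0.1 PFU/cell in FBS-free DMEM for 1 h at 37 °C, then removed. Serial dilutions of test compound in 1 % FBS DMEM were added for 24 h, at doses below MTT-determined cytotoxicity. Cells were fixed with PFA, saponin-permeabilised and stained with anti-N antibody, Alexa 488 secondary and DAPI, then imaged by widefield fluorescence. Infection was normalised to the untreated infected control (100 %). IC50 came from a nonlinear dose-effect fit. Three replicate experiments.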

[3] = Cytotoxicity assay; assay type: cell-based; settings: human, MRC-5 cells
[4] = tested on: SARS-CoV-2; assay type: cell-based; settings: Vero E6 cells
[5] = tested on: SARS-CoV-2; test: TEM of Vero E6 cells infected with SARS-CoV-2; assay type: cell-based; settings: infected Vero E6, highest concentration (HβCD 20 mM), 48 hpi
Method in brief: (§1)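 Mock- or virus-infected Vero E6 monolayers were kept without or with two concentrations of test compound (0.16 mM or 20 mM for the cyclodextrin shown). At 48 h they were fixed with 4 % PFA plus 1 % glutaraldehyde in PBS for 2 h at RT. Samples were pelleted, post-fixed on ice in osmium tetroxide/potassium ferrocyanide, acetone-dehydrated and epoxy-embedded. At least 100 cells per condition were examined by TEM.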

[6] = tested on: Vero E6 cells; test: TEM of mock-infected Vero E6 cells; assay type: cell-based; settings: 48 h
Method in brief: as §1

[7] = tested on: Vero E6 cells; settings: uninfected Vero E6 cells, 3 days
[8] = tested on: MRC-5 cells; test: Cytotoxicity assay; assay type: cell-based; settings: read-out: CC50 ± SD, MTT, 24 h
[9] = Human coronavirus 229E, MRC5, 24 h
[10] = Vero E6, lower or only dose (HβCD 0.16 mM, phytol 50 µM)
[11] = HCoV229E, MRC-5 cells, MOI 0.1, 24 h

## OC[C@H]1O[C@@H]2O[C@H]3[C@H](O)[C@@H](O)[C@@H](O[C@H]4[C@H](O)[C@@H](O)[C@@H](O[C@H]5[C@H](O)[C@@H](O)[C@@H](O[C@H]6[C@H](O)[C@@H](O)[C@@H](O[C@H]7[C@H](O)[C@@H](O)[C@@H](O[C@H]8[C@H](O)[C@@H](O)[C@@H](O[C@H]1[C@H](O)[C@H]2O)O[C@@H]8CO)O[C@@H]7CO)O[C@@H]6CO)O[C@@H]5CO)O[C@@H]4CO)O[C@@H]3CO [β-CD, ß-Cyclodextrin]
[1]
  Inhibition of SARS-CoV-2 pseudovirus entry (in words): most potent

## CC(O)COC[C@H]1O[C@@H]2O[C@H]3[C@H](O)[C@@H](O)[C@@H](O[C@H]4[C@H](O)[C@@H](O)[C@@H](O[C@H]5[C@H](O)[C@@H](O)[C@@H](O[C@H]6[C@H](O)[C@@H](O)[C@@H](O[C@H]7[C@H](O)[C@@H](O)[C@@H](O[C@H]8[C@H](O)[C@@H](O)[C@@H](O[C@H]1[C@H](O)[C@H]2O)O[C@@H]8COCC(C)O)O[C@@H]7COCC(C)O)O[C@@H]6COCC(C)O)O[C@@H]5COCC(C)O)O[C@@H]4COCC(C)O)O[C@@H]3COCC(C)O (stereo partly drawn) [HβCD, hydroxypropyl-β-cyclodextrin]
[2]; [9]
  IC50: 4300 ± 4000 µM
[3]
  CC50 at 24 h: 43600 µM
[4]
  Antiviral activity against SARS-CoV-2 (in words): had antiviral activity
[1]
  Inhibition of SARS-CoV-2 pseudovirus entry (in words): inhibited the entry of pseudovirus
[1]; listed as HP-β
  Inhibition of SARS-CoV-2 pseudovirus entry (in words): most potent
[5]
  Effect on infected cells by TEM (in words): all viral structures were reduced
[6]; Vero E6, higher dose (HβCD 20 mM)
  Alterations in mock-infected cells by TEM (in words): increased number of vacuoles
[6]; [10]
  Alterations in mock-infected cells by TEM (in words): did not produce appreciable changes
[7]
  First cytotoxic conc.: 20000 µM

## C[C@H]1O[C@@H](O[C@H]2[C@@H](O)C[C@H](O[C@H]3[C@@H](O)C[C@H](O[C@H]4CC[C@@]5(C)[C@H](CC[C@@H]6[C@@H]5CC[C@]5(C)[C@@H](C7=CC(=O)OC7)CC[C@]65O)C4)O[C@@H]3C)O[C@@H]2C)C[C@H](O)[C@@H]1O [Digitoxin]
[3]
  CC50 at 24 h: 0.0069 µM
[7]
  First cytotoxic conc.: 1.56 µM

## CCC(CC)COC(=O)[C@H](C)N[P@](=O)(OC[C@H]1O[C@@](C#N)(c2ccc3c(N)ncnn23)[C@H](O)[C@@H]1O)Oc1ccccc1 [Remdesivir]
[7]
  First cytotoxic conc.: 100 µM

## CC1=CCC(=C(C)C)CC1 [Terpinolene]
[2]; [9]
  IC50: 8000 ± 2200 µM
[3]
  CC50 at 24 h: 69000 µM
[7]
  First cytotoxic conc.: 10000 µM

## Nc1ccc(C(=O)NCC(=O)O)cc1 [Aminohipurric]
[8]
  CC50: < 10000 µM

## Phytol
[2]; [11]
  IC50: 18.6 ± 6.9 µM
[8]
  CC50: 56.2 µM
[4]
  Antiviral activity against SARS-CoV-2 (in words): had antiviral activity
[5]
  Effect on infected cells by TEM (in words): clear signs of cytopathic effect
[6]; [10]
  Alterations in mock-infected cells by TEM (in words): did not cause significant alterations
[7]
  First cytotoxic conc.: 100 to 200 µM

## CCC(C)(C)C(=O)O[C@H]1C[C@@H](C)C=C2C=C[C@H](C)[C@H](CC[C@@H]3C[C@@H](O)CC(=O)O3)[C@H]21 [Simvastatin]
[2]; MRC-5 cells
  Inhibition of HCoV-229E infection (in words): inhibit 229E virus

## CC(=O)NS(=O)(=O)c1ccc(N)cc1 [Sulfacetamide]
[3]
  CC50 at 24 h: > 1000 µM

## O=C1c2c(O)cc(O)cc2OC(c2ccc(O)c(O)c2)C1O (stereo not drawn) [Taxifolin]
[2]; MRC-5 cells
  Inhibition of HCoV-229E infection (in words): inhibit 229E virus

## COC[C@H]1OC(=O)c2coc3c2[C@@]1(C)C1=C(C3=O)[C@@H]2CCC(=O)[C@@]2(C)C[C@H]1OC(C)=O [Wortmannin]
[2]; [9]
  IC50: 21.6 ± 15.6 µM
[3]
  CC50 at 24 h: > 50 µM
[7]
  First cytotoxic conc.: 25 µM

## NCC(CC(=O)O)c1ccc(Cl)cc1 (stereo not drawn) [Baclogen]
[2]; MRC-5 cells
  Inhibition of HCoV-229E infection (in words): did not have an inhibitory effect
[8]
  CC50: > 1000 µM

## C=C1CC[C@H]2C(=C)CC[C@H]3C(=C)C(=O)O[C@@H]3[C@@H]12 [Dehydrocostus lactone]
[2]; [9]
  IC50: 4.2 ± 1.8 µM
[3]
  CC50 at 24 h: 39.1 µM
[7]
  First cytotoxic conc.: 100 µM

## Oc1ccc(/C=C/c2cc(O)cc(O)c2)cc1 [Resveratrol]
[2]; MRC-5 cells
  Inhibition of HCoV-229E infection (in words): inhibit 229E virus

## CCCCCCCCCCC(C)(C)C(=O)Nc1c(OC)cc(OC)cc1OC [CI976]
[8]
  CC50: 50.7 µM
[7]
  First cytotoxic conc.: 100 µM

## CC(=O)Nc1nc(C)c(-c2ccc(Cl)c(S(=O)(=O)NCCO)c2)s1 [PIK93]
[2]; [11]
  IC50: 4.2 ± 1.4 µM
[8]
  CC50: > 50 µM
[7]
  First cytotoxic conc.: 20 µM

## CC(=O)O[C@H]1C[C@H](O[C@H]2[C@@H](O)C[C@H](O[C@H]3[C@@H](O)C[C@H](O[C@H]4CC[C@@]5(C)[C@H](CC[C@@H]6[C@@H]5C[C@@H](O)[C@]5(C)[C@@H](C7=CC(=O)OC7)CC[C@]65O)C4)O[C@@H]3C)O[C@@H]2C)O[C@H](C)[C@H]1O[C@@H]1O[C@H](CO)[C@@H](O)[C@H](O)[C@H]1O [Lanatoside C]
[2]; MRC-5 cells
  Inhibition of HCoV-229E infection (in words): inhibit 229E virus

## COc1cc(-n2c(=S)[nH]c3ccccc3c2=O)c(Cl)cc1Cl [Mdivi-1]
[2]; [11]
  IC50: 11.7 ± 0.7 µM
[8]
  CC50: 95.4 µM
[7]
  First cytotoxic conc.: 20 µM

## COc1cc([C@H]2Oc3cc([C@H]4Oc5cc(O)cc(O)c5C(=O)[C@@H]4O)ccc3O[C@@H]2CO)ccc1O [SilibininA, Silibinin A]
[2]; MRC-5 cells
  Inhibition of HCoV-229E infection (in words): inhibit 229E virus

## CO[C@H]1C[C@@H]2CC[C@@H](C)[C@@](O)(O2)C(=O)C(=O)N2CCCC[C@H]2C(=O)O[C@H]([C@H](C)C[C@@H]2CC[C@@H](OCCO)[C@H](OC)C2)CC(=O)[C@H](C)/C=C(\C)[C@@H](O)[C@@H](OC)C(=O)[C@H](C)C[C@H](C)/C=C/C=C/C=C/1C [Everolimus]
[2]; MRC-5 cells
  Inhibition of HCoV-229E infection (in words): inhibit 229E virus

## CC1=CC[C@@H](C(C)(C)O)CC1 [Alpha-terpineol]
[2]; [9]
  IC50: 382 ± 107 µM
[3]
  CC50 at 24 h: 1060 µM

## CC(=O)Oc1ccccc1C(=O)O [Aspirin]
[2]; [9]
  IC50: 1000 µM
[3]
  CC50 at 24 h: 1100 µM

## C=C1C2CCC(C2)C1(C)C (stereo not drawn) [Camphene]
[3]
  CC50 at 24 h: 72000 µM

## C[C@@H]1CC[C@H]2C(C)(C)[C@H]3C[C@@]12CC[C@@]3(C)O [alpha-cedrol]
[2]; MRC-5 cells
  Inhibition of HCoV-229E infection (in words): inhibited 229E but their CC50 was close to the IC50

## OCC(S)CS (stereo not drawn) [Dimercaprol]
[2]; MRC-5 cells
  Inhibition of HCoV-229E infection (in words): inhibited 229E but their CC50 was close to the IC50

## CC1(C)CC[C@]2(C(=O)O)CC[C@]3(C)C(=CC[C@@H]4[C@@]5(C)CC[C@H](O)C(C)(C)[C@@H]5CC[C@]43C)[C@@H]2C1 [Oleanolic acid]
[3]
  CC50 at 24 h: 25200 µM

## Gingenoside RB1
[2]; [11]
  IC50: 48.3 ± 2.1 µM
[8]
  CC50: > 1000 µM
[7]
  First cytotoxic conc.: 50 µM

## CC1=C(C(=O)OC2CCCCC2)C(c2ccc([N+](=O)[O-])cc2)C2=C(CC(C)(C)CC2=O)N1 (stereo not drawn) [FLI 06]
[2]; [11]
  IC50: 0.4 ± 0.3 µM
[8]
  CC50: > 50 µM
[7]
  First cytotoxic conc.: 4 to 6.25 µM

## CC(C)C[C@H](NC(=O)[C@H](Cc1ccccc1)NC(=O)c1cnccn1)B(O)O [Bortezomib (PS-341), Bortezomib]
[2]; [9]
  IC50: 0.0006 ± 0.0003 µM
[3]
  CC50 at 24 h: > 0.1 µM
[7]
  First cytotoxic conc.: 0.8 µM

## CC(C)[C@@H]1NC(=O)[C@H](C)OC(=O)[C@@H](C(C)C)NC(=O)[C@@H](C(C)C)OC(=O)[C@H](C(C)C)NC(=O)[C@H](C)OC(=O)[C@@H](C(C)C)NC(=O)[C@@H](C(C)C)OC(=O)[C@H](C(C)C)NC(=O)[C@H](C)OC(=O)[C@@H](C(C)C)NC(=O)[C@@H](C(C)C)OC1=O [Valinomycin]
[2]; [9]
  IC50: 2.5 ± 0.2 µM
[3]
  CC50 at 24 h: 12.5 µM
[7]
  First cytotoxic conc.: 0.32 µM

## O=c1c(O)c(-c2ccc(O)c(O)c2)oc2cc(O)cc(O)c12 [Quercetin]
[2]; MRC-5 cells
  Inhibition of HCoV-229E infection (in words): inhibit 229E virus

## N[C@@H](Cc1ccccc1)C(=O)O [L-Phenilalanine]
[8]
  CC50: < 10000 µM

## C=C1CC/C=C(\C)CC[C@@H]2[C@@H]1CC2(C)C [(-)-Trans-Caryophyllene]
[3]
  CC50 at 24 h: 1840 µM

## CCc1c(-c2ccccc2)c(-c2ccccc2)nn1-c1ccccc1-c1cccc(OCC(=O)O)c1 [BMS309403]
[2]; MRC-5 cells
  Inhibition of HCoV-229E infection (in words): inhibited 229E but their CC50 was close to the IC50

## C=C(C)[C@H]1CC=C(C)CC1 [R-(+)-Limonene]
[8]
  CC50: 1910 µM

## CCC(C)n1ncn(-c2ccc(N3CCN(c4ccc(OCC5COC(Cn6cncn6)(c6ccc(Cl)cc6Cl)O5)cc4)CC3)cc2)c1=O (stereo not drawn) [Itraconazole]
[2]; MRC-5 cells
  Inhibition of HCoV-229E infection (in words): inhibit 229E virus

## C[C@H]1O[C@@H](O[C@H]2[C@@H](O)C[C@H](O[C@H]3[C@@H](O)C[C@H](O[C@H]4CC[C@@]5(C)[C@H](CC[C@@H]6[C@@H]5C[C@@H](O)[C@]5(C)[C@@H](C7=CC(=O)OC7)CC[C@]65O)C4)O[C@@H]3C)O[C@@H]2C)C[C@H](O)[C@@H]1O [Digoxin]
[2]; MRC-5 cells
  Inhibition of HCoV-229E infection (in words): inhibit 229E virus

## O=c1c(O)c(-c2cc(O)c(O)c(O)c2)oc2cc(O)cc(O)c12 [Myricetin]
[3]
  CC50 at 24 h: 434 µM

## CO[C@H]1C[C@@H]2CC[C@@H](C)[C@@](O)(O2)C(=O)C(=O)N2CCCC[C@H]2C(=O)O[C@H]([C@H](C)C[C@@H]2CC[C@@H](O)[C@H](OC)C2)CC(=O)[C@H](C)/C=C(\C)[C@@H](O)[C@@H](OC)C(=O)[C@H](C)C[C@H](C)/C=C/C=C/C=C/1C [Sirolimus]
[2]; MRC-5 cells
  Inhibition of HCoV-229E infection (in words): inhibit 229E virus
